From ChEMBL document CHEMBL3872203, “Synthesis, anticancer activity and photostability of novel 3-ethyl-2-mercapto-thieno[2,3-d]pyrimidin-4(3H)-ones” (Eur J Med Chem, 2016)

Assays:
[1] = Cytotoxicity against human HT-29 cells after 24 hrs by MTS assay; assay type: functional, cell-based; settings: HT-29, 24 h
In short: (§1)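 Cells were exposed for 24 h to compound diluted 1:10, 1:100, 1:1000 and 1:10,000 from a 4 mg/ml DMSO stock; untreated controls were grown in non-modified medium. MTS was added for 2 h at 37 °C under 5% CO2, and absorbance was read at 490 nm. Viability is expressed as % of untreated control, averaged over three independent assays. EC50 or IC50 values were calculated from the plotted data.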

[2] = Cytotoxicity against human MDA-MB-231 cells after 24 hrs by MTS assay; assay type: functional, cell-based; settings: MDA-MB-231, 24 h; in short: as §1
[3] = Cytotoxicity against human HeLa cells after 24 hrs by MTS assay; assay type: functional, cell-based; in short: as §1
[4] = Cytotoxicity against human HepG2 cells after 24 hrs by MTS assay; assay type: functional, cell-based; settings: HepG2, 24 h; in short: as §1
[5] = Cytotoxicity against human LEP-3 cells after 24 hrs by MTS assay; assay type: toxicity, cell-based; in short: as §1
[6] = Photostability of the compound in DMF at 2185 +/- 0.087 10^-5mol/L measured up to 240 mins in presence of UV-light by UV-vis spectrophotometric analysis; settings: 4 h
[7] = Photostability of the compound in DMF at 3916 +/- 0.158 10^-5mol/L measured up to 240 mins in presence of UV-light by UV-vis spectrophotometric analysis; settings: 4 h
[8] = Photostability of the compound in DMF at 5242 +/- 0.209 10^-5mol/L measured up to 240 mins in presence of UV-light by UV-vis spectrophotometric analysis; settings: 4 h
[9] = Photostability of the compound in DMF at 2275 +/- 0.091 10^-5mol/L measured up to 240 mins in presence of UV-light by UV-vis spectrophotometric analysis; settings: 4 h
[10] = Photostability of the compound in DMF at 4089 +/- 0.164 10^-5mol/L measured up to 240 mins in presence of UV-light by UV-vis spectrophotometric analysis; settings: 4 h
[11] = Antiproliferative activity against human MDA-MB-231 cells after 24 hrs by MTS assay; assay type: functional, cell-based; settings: MDA-MB-231, 24 h; in short: as §1
[12] = Antiproliferative activity against human HeLa cells after 24 hrs by MTS assay; assay type: functional, cell-based; in short: as §1
HT-29 = experiment: Ratio of IC50 for human LEP-3 cells to IC50 for human HT-29 cells
[13] = Antiproliferative activity against human HT-29 cells after 24 hrs by MTS assay; assay type: functional, cell-based; settings: HT-29, 24 h; in short: as §1
[14] = Photostability of the compound in DMF assessed as drug degradation at 3128 +/- 0.125 10^-5mol/L measured after 240 mins in presence of UV-light by UV-vis spectrophotometric analysis; assay type: physicochemical; settings: DMF solution under UV light; read-out: Drug degradation
[15] = Antiproliferative activity against human HepG2 cells after 24 hrs by MTS assay; assay type: functional, cell-based; settings: HepG2, 24 h; in short: as §1
[16] = Antiproliferative activity against human LEP-3 cells after 24 hrs by MTS assay; assay type: cell-based; settings: LEP-3, 24 h; in short: as §1

`CCNc1nnc(CSc2nc3sc(C)c(C)c3c(=O)n2CC)s1` gave an IC50 [1] of 3.58 µM, an IC50 [2] of 9.4 µM and an IC50 [3] of 7.42 µM. The IC50 [4] was 0.99 µM, the IC50 at 24 h [5] was 191 µM and the Stability [6] was “Stable”. The Stability [7] was “Stable”, the Stability [8] was “Stable” and the Stability [9] was “Stable”. For the same molecule, the Stability [10] was “Stable”.
For `CCNc1nnc(CSc2nc3sc4c(c3c(=O)n2CC)CCCC4)s1`, the EC50 [11] was 0.001 µM, the EC50 [12] was 9.28 µM and the IC50 [1] was 0.001 µM. The IC50 [4] was 9.8 µM, the IC50 at 24 h [5] was 9.77 µM and the “Ratio IC50” value (HT-29) was 100. The Stability [6] was “Stable”, the Stability [7] was “Stable” and the Stability [8] was “Stable”. For the same molecule, the Stability [9] was “Stable” and the Stability [10] was “Stable”.
For `CCNC(=S)NNC(=O)CSc1nc2sc(C)c(C)c2c(=O)n1CC`, the EC50 [13] was 0.085 µM, the EC50 [11] was 8.86 µM and the EC50 [12] was 0.43 µM. It also gave an IC50 at 24 h [5] of 0.01 µM and a degraded at 4 h [14] of 30%.
With `CCNc1nnc(CSc2nc3sc(C(=O)OCC)c(C)c3c(=O)n2CC)s1` the IC50 [1] was 9.12 µM, the IC50 [2] was 2.13 µM and the IC50 [3] was 0.83 µM. For the same molecule, the IC50 [4] was 9.51 µM, the IC50 at 24 h [5] was 0.089 µM and the Stability [6] was “Stable”. The Stability [7] was “Stable”, the Stability [8] was “Stable” and the Stability [9] was “Stable”. For the same molecule, the Stability [10] was “Stable”.
For `CCNC(=S)NNC(=O)CSc1nc2sc3c(c2c(=O)n1CC)CCCC3`, the EC50 [13] was 1.13 µM, the EC50 [11] was 9.33 µM and the EC50 [12] was 7.97 µM. For the same molecule, the EC50 [15] was 2.72 µM, the EC50 [16] was 8.25 µM and the Stability [6] was “Stable”. For the same molecule, the Stability [7] was “Stable”, the Stability [8] was “Stable” and the Stability [9] was “Stable”. The Stability [10] was “Stable”.
Molecule `CCNC(=S)NNC(=O)CSc1nc2sc(C(=O)OCC)c(C)c2c(=O)n1CC` has an IC50 [1] of 7.38 µM, an IC50 [2] of 0.000231 µM and an IC50 [3] of 8.71 µM. The IC50 [4] was 8.71 µM, the IC50 at 24 h [5] was 0.8 µM and the Stability [6] was “Stable”. For the same molecule, the Stability [7] was “Stable”, the Stability [8] was “Stable” and the Stability [9] was “Stable”. For the same molecule, the Stability [10] was “Stable”.
